ChEMBL document CHEMBL1828502, “Quinolinyl and quinolinyl N-oxide chalcones: synthesis, antifungal and cytotoxic activities” (Eur J Med Chem, 2011)
Values after ≈ are worked out from the molar mass of the structure shown.

Key:
[1] = test system: HL-60; test: Anticancer activity against human HL60 cells after 48 hrs by MTT assay; format: functional, cell-based
Procedure, shortened: (§1)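 HL60 and Jurkat leukemia lines plated at 50,000 and 100,000 cells/well respectively and pre-incubated 24 h at 37 °C, 5% CO2. Compounds dissolved in DMSO and tested over a concentration range of […] for 48 h. Viability read by MTT reduction (4 h), formazan dissolved in acidic isopropanol, OD 590 nm. Values normalized to 0.05% DMSO control; IC50 taken graphically from dose-effect curves. Triplicate, three separate days.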

[2] = test system: Candida tropicalis; test: Antifungal activity against Candida tropicalis by two fold serial dilution method; format: functional
Procedure, shortened: (§2)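 Broth microdilution MIC following CLSI M27-A2 with twofold serial dilutions; strains ATCC 18804 (C. albicans), ATCC 22019 (C. parapsilosis), ATCC 750 (C. tropicalis), ATCC 32608 (C. gattii), kept on Sabouraud dextrose agar at 4 °C. Amphotericin B and trimethoprim/sulfamethoxazole served as positive controls.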

[3] = test system: Candida albicans; test: Antifungal activity against Candida albicans by two fold serial dilution method; format: functional; procedure, shortened: as §2
[4] = test system: Cryptococcus gattii species complex; test: Antifungal activity against Cryptococcus gattii by two fold serial dilution method after 3 days by broth microdilution method in presence of 1 M osmotic stabilizer sorbitol; format: functional, Cryptococcus bacillisporus; settings: 72 h
[5] = test system: Cryptococcus gattii species complex; test: Antifungal activity against Cryptococcus gattii by two fold serial dilution method; format: functional, Cryptococcus bacillisporus; procedure, shortened: as §2
[6] = test system: TK-10; test: Anticancer activity against human TK10 cells after 48 hrs by sulforhodamine B assay; format: functional, cell-based
Procedure, shortened: (§3)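 Solid tumour lines from NCI (NCI colorimetric protocol), seeded and pre-incubated 24 h at 37 °C, 5% CO2, then exposed to compounds for 48 h. Proteins fixed with trichloroacetic acid, stained with sulforhodamine B, dye dissolved in 10 mM Tris, absorbance at 515 nm compared against initial-density control wells. IC50 from dose-response curves built with 1:2 serial dilutions; duplicate, repeated at least three times.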

[7] = test system: Candida parapsilosis; test: Antifungal activity against Candida parapsilosis by two fold serial dilution method; format: functional; settings: Lodderomyces parapsilosis; procedure, shortened: as §2
[8] = test system: Candida tropicalis; test: Antifungal activity against Candida tropicalis after 2 days by broth microdilution method in presence of 1 M osmotic stabilizer sorbitol; format: functional; settings: 48 h
[9] = test system: Jurkat; test: Anticancer activity against human Jurkat cells after 48 hrs by MTT assay; format: functional, cell-based; procedure, shortened: as §1
[10] = test system: Paracoccidioides brasiliensis; test: Antifungal activity against Paracoccidioides brasiliensis Pb18 by serial dilution method; format: functional
[11] = test system: MCF7; test: Anticancer activity against human MCF7 cells after 48 hrs by sulforhodamine B assay; format: functional, cell-based; procedure, shortened: as §3
[12] = test system: UACC-62; test: Anticancer activity against human UACC62 cells after 48 hrs by sulforhodamine B assay; format: functional, cell-based; procedure, shortened: as §3
[13] = test system: Paracoccidioides brasiliensis; test: Antifungal activity against Paracoccidioides brasiliensis Pb18 after 10 days by broth microdilution method in presence of 1 M osmotic stabilizer sorbitol; format: functional; settings: 240 h
[14] = Homo sapiens, HL-60, 48 h, read-out: IC50
[15] = Homo sapiens, Jurkat, 48 h, read-out: IC50
[16] = Homo sapiens, TK-10, 48 h, read-out: IC50
[17] = Homo sapiens, MCF7, 48 h, read-out: IC50
[18] = Homo sapiens, UACC-62, 48 h, read-out: IC50

SMILES | IC50 [1, 14] | MIC [2] | MIC [3] | MIC [4] | MIC [5] | IC50 ([6]; tk-10) | MIC [7] | MIC [8] | IC50 ([9]; jurkat) | MIC [10] | IC50 ([11]; mcf7) | IC50 ([12]; uacc-62) | MIC [13] | IC50 [9, 15] | IC50 ([1]; hl-60) | IC50 [6, 16] | IC50 [11, 17] | IC50 [12, 18]
Cc1ccc(C(=O)/C=C/c2ccc3ncccc3c2)cc1 | 8.28 µg/mL (≈ 30.3 µM) | > 500 µg/mL | > 500 µg/mL | > 31.2 µg/mL | > 500 µg/mL | Not Active | > 500 µg/mL | > 31.2 µg/mL | Not Active | 7.8 µg/mL (≈ 28.5 µM) | Not Active | Not Active | 7.8 µg/mL |  |  |  |  | 
COc1ccc(C(=O)/C=C/c2ccc3c(ccc[n+]3C)c2)cc1.[I-] | 25.2 µg/mL | 62.5 µg/mL | 62.5 µg/mL | 62.5 µg/mL | 31.2 µg/mL | Not Active | 125 µg/mL | > 31.2 µg/mL |  | 125 µg/mL | Not Active | Not Active | > 31.2 µg/mL | 11.9 µg/mL |  |  |  | 
O=C(/C=C/c1ccc2ncccc2c1)c1ccccc1 |  | > 500 µg/mL | > 500 µg/mL |  | 125 µg/mL (≈ 482 µM) |  | > 500 µg/mL |  | Not Active |  |  |  |  |  | Not Active | 7 µg/mL (≈ 27 µM) | 1.1 µg/mL (≈ 4.24 µM) | 3.83 µg/mL (≈ 14.8 µM)
COc1ccc(C(=O)/C=C/c2ccc3ncccc3c2)cc1 | 12.6 µg/mL (≈ 43.5 µM) | > 500 µg/mL | > 500 µg/mL |  | > 500 µg/mL | Not Active | > 500 µg/mL |  |  | 62.5 µg/mL (≈ 216 µM) |  |  |  | 19.6 µg/mL (≈ 67.7 µM) |  |  | 0.19 µg/mL (≈ 0.657 µM) | 22.5 µg/mL (≈ 77.8 µM)
O=C(/C=C/c1ccc2ncccc2c1)c1ccc([N+](=O)[O-])cc1 |  | > 500 µg/mL | > 500 µg/mL |  | > 500 µg/mL |  | > 500 µg/mL |  |  | 500 µg/mL (≈ 1640 µM) |  |  |  |  |  |  |  | 
O=C(/C=C/c1ccc2ncccc2c1)c1ccc(F)cc1 | 20.8 µg/mL (≈ 75 µM) | > 500 µg/mL | > 500 µg/mL | > 31.2 µg/mL | 500 µg/mL (≈ 1800 µM) |  | > 500 µg/mL | > 31.2 µg/mL |  | 7.8 µg/mL (≈ 28.1 µM) |  |  | 7.8 µg/mL | 26.5 µg/mL (≈ 95.6 µM) |  | 1 µg/mL (≈ 3.61 µM) | 6.3 µg/mL (≈ 22.7 µM) | 5.6 µg/mL (≈ 20.2 µM)
O=C(/C=C/c1ccc2ncccc2c1)c1ccc(Br)cc1 |  | > 500 µg/mL | > 500 µg/mL |  | > 500 µg/mL |  | > 500 µg/mL |  |  | > 500 µg/mL |  |  |  |  |  |  |  | 
O=C(/C=C/c1ccc2ncccc2c1)c1ccc(Cl)cc1 | 8.8 µg/mL (≈ 30 µM) | > 500 µg/mL | > 500 µg/mL |  | > 500 µg/mL | Not Active | > 500 µg/mL |  |  | 62.5 µg/mL (≈ 213 µM) |  | Not Active |  | 15 µg/mL (≈ 51.1 µM) |  |  | 0.96 µg/mL (≈ 3.27 µM) | 
O=C(/C=C/c1ccc2c(ccc[n+]2[O-])c1)c1ccccc1 | 4.9 µg/mL (≈ 17.8 µM) | > 500 µg/mL | > 500 µg/mL |  | 250 µg/mL (≈ 908 µM) | Not Active | > 500 µg/mL |  | Not Active | 62.5 µg/mL (≈ 227 µM) | Not Active | Not Active |  |  |  |  |  | 
Cc1ccc(C(=O)/C=C/c2ccc3c(ccc[n+]3[O-])c2)cc1 | 20.3 µg/mL (≈ 70.2 µM) | > 500 µg/mL | > 500 µg/mL |  | 500 µg/mL (≈ 1730 µM) |  | > 500 µg/mL |  |  | 125 µg/mL (≈ 432 µM) |  |  |  | 32.5 µg/mL (≈ 112 µM) |  | 1 µg/mL (≈ 3.46 µM) | 8.3 µg/mL (≈ 28.7 µM) | 5.3 µg/mL (≈ 18.3 µM)
COc1ccc(C(=O)/C=C/c2ccc3c(ccc[n+]3[O-])c2)cc1 | 14.8 µg/mL (≈ 48.5 µM) | > 500 µg/mL | > 500 µg/mL | > 31.2 µg/mL | > 500 µg/mL |  | > 500 µg/mL | > 31.2 µg/mL |  | 15.6 µg/mL (≈ 51.1 µM) |  |  | 15.6 µg/mL | 36.3 µg/mL (≈ 119 µM) |  | 5.25 µg/mL (≈ 17.2 µM) | 1.15 µg/mL (≈ 3.77 µM) | 4.3 µg/mL (≈ 14.1 µM)
